Assay results from ChEMBL document CHEMBL1132379, “2-thioether 5'-O-(1-thiotriphosphate)adenosine derivatives as new insulin secretagogues acting through P2Y-Receptors” (J Med Chem, 1999).

What was measured:
[1] = molecular target: T1, P2Y purinoceptor 1 (Meleagris gallopavo, UniProt P49652); experiment: Agonistic activity for P2Y purinoceptor 1 of turkey erythrocyte membranes; assay type: functional
How it was run: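 [³H]myoinositol-labeled washed turkey erythrocytes (18–24 h, 37 °C), membranes made by hypotonic lysis; phospholipase C measured as total [³H]inositol phosphates (ion-exchange) after 5 min at 30 °C with GTPγS, pH 7.0 Hepes medium. EC50 from four-parameter logistic fit; at least three experiments with different membrane preparations, duplicate assays.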

[2] = molecular target: T1, P2Y purinoceptor 1; experiment: Compound was evaluated for its agonistic activity towards P2Y purinoceptor 1 in turkey erythrocyte membranes; NE=No effect; assay type: functional, cell membranes
How it was run: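 Turkey erythrocytes labeled 18–24 h at 37 °C with 2-[3H]myoinositol in inositol-free DMEM, then lysed in hypotonic buffer (5 mM sodium phosphate pH 7.4, 5 mM MgCl2, 1 mM EGTA) to make membranes. Phospholipase C was assayed with GTPγS and graded nucleotide concentrations at 30 °C for 5 min, pH 7.0 Hepes medium. Total [3H]inositol phosphates were measured by ion-exchange chromatography. EC50 came from four-parameter logistic fits, ≥3 experiments on separate membrane preparations, duplicate assays.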

T1 sequence (P49652 whole entry): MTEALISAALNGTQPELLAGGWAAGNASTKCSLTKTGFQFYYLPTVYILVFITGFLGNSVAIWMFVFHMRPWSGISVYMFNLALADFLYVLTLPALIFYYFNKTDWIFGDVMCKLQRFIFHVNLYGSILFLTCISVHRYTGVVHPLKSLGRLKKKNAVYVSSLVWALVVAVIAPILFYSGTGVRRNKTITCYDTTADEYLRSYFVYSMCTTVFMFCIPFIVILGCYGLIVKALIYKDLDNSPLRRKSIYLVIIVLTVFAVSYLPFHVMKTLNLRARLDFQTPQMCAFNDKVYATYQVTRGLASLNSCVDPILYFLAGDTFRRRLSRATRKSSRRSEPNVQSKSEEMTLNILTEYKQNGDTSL

Row | SMILES | EC50 [1] [nM] | EC50 [2]
1 | Nc1ncnc2c1ncn2[C@@H]1O[C@H](COP(=O)(O)OP(=O)(O)OP(=O)(O)O)[C@@H](O)[C@H]1O [ADENOSINE TRIPHOSPHATE] | 6350 | 
2 | CCCCCCSc1nc(N)c2ncn(C3O[C@H](COP(O)(O)=S)[C@@H](O)[C@H]3O)c2n1 (stereo partly drawn) | 2790 | 
3 | Nc1ncnc2c1ncn2C1O[C@H](COP(O)(=S)OP(=O)(O)OP(=O)(O)O)[C@@H](O)[C@H]1O (stereo partly drawn) | 6280 | 
4 | Nc1nc(SCCc2ccc([N+](=O)[O-])cc2)nc2c1ncn2[C@@H]1O[C@H](COP(O)(=S)OP(=O)(O)OP(=O)(O)O)[C@@H](O)[C@H]1O (stereo in doubt; 5bA) | 510 | 
5 | CCCCCCSc1nc(N)c2ncn([C@@H]3O[C@H](COP(O)(=S)OP(=O)(O)OP(=O)(O)O)[C@@H](O)[C@H]3O)c2n1 (stereo in doubt; 5aA) | 17 | 
6 | CCCCCCSc1nc(N)c2ncn([C@@H]3O[C@H](COP(O)(=S)OP(=O)(O)OP(=O)(O)O)[C@@H](O)[C@H]3O)c2n1 (stereo in doubt; 5aB) | 21 | 
7 | Nc1ncnc2c1ncn2[C@@H]1O[C@H](COP(O)(O)=S)[C@@H](O)[C@H]1O |  | Not Active
8 | Nc1nc(SCCc2ccc([N+](=O)[O-])cc2)nc2c1ncn2[C@@H]1O[C@H](COP(O)(O)=S)[C@@H](O)[C@H]1O | 2360 | 
9 | CCCCCCSc1nc(N)c2ncn([C@@H]3O[C@H](COP(=O)(O)O)[C@@H](O)[C@H]3O)c2n1 | 60 | 
10 | CCCCCCSc1nc(N)c2ncn(C3O[C@H](COP(=O)(O)OP(=O)(O)OP(=O)(O)O)[C@@H](O)[C@H]3O)c2n1 (stereo partly drawn) | 10 | 
11 | Nc1nc(SCCc2ccc([N+](=O)[O-])cc2)nc2c1ncn2C1O[C@H](COP(=O)(O)OP(=O)(O)OP(=O)(O)O)[C@@H](O)[C@H]1O (stereo partly drawn) | 12 | 
12 | Nc1nc(SCCc2ccc([N+](=O)[O-])cc2)nc2c1ncn2[C@@H]1O[C@H](COP(O)(=S)OP(=O)(O)OP(=O)(O)O)[C@@H](O)[C@H]1O (stereo in doubt; 5bB) | 890 | 
13 | Nc1nc(SCCc2ccc([N+](=O)[O-])cc2)nc2c1ncn2C1O[C@H](COP(=O)(O)O)[C@@H](O)[C@H]1O (stereo partly drawn) | 3000 | 
